# According to ChEMBL document CHEMBL4689842, “EUbOPEN Chemogenomics Library wave 1” (2021):
# Where “and” joins values, the source holds several entries; their conditions need not be identical. Identical values can stand only once.
# Tested on: Fibroblast
# Assay: Multiplex assay against human fibroblast
# Assay type: toxicity, cell-based
# How it was run: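 Hoechst33342, BioTracker Green Microtubule Cytoskeleton Dye, MitoTracker Red and Annexin V Alexa Fluor 680 were added to live cells at seeding, and imaging on a CQ1 microscope at 37°C and 5% CO2 followed compound addition. Gating by CellPathfinder machine learning separated cells into Hoechst high-intensity objects or normal cells, then normal cells into healthy, pyknosed or fragmented nuclei, then pyknosed cells into mitotic or apoptotic. Per cents of healthy-nucleus cells are reported for the tubulin, mitochondrial-mass and membrane-permeability phenotypes.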
# [1] = 12 h, 1 µM, compound concentration 1 uM, replicate 1
# [2] = 12 h, 1 µM, compound concentration 1 uM, replicate 2
# [3] = 12 h, 10 µM, compound concentration 10 uM, replicate 1
# [4] = 12 h, 10 µM, compound concentration 10 uM, replicate 2
# [5] = 24 h, 1 µM, compound concentration 1 uM, replicate 1
# [6] = 24 h, 1 µM, compound concentration 1 uM, replicate 2
# [7] = 24 h, 10 µM, compound concentration 10 uM, replicate 1
# [8] = 24 h, 10 µM, compound concentration 10 uM, replicate 2
# [9] = 48 h, 1 µM, compound concentration 1 uM, replicate 1
# [10] = 48 h, 1 µM, compound concentration 1 uM, replicate 2
# [11] = 48 h, 10 µM, compound concentration 10 uM, replicate 1
# [12] = 48 h, 10 µM, compound concentration 10 uM, replicate 2
smiles,measurement,setting,value
CN(C)CC#Cc1ccc(OCCCc2sc(N3CCc4cccc(C(=O)Nc5nc6ccccc6s5)c4C3)nc2C(=O)O)c(F)c1 [A-1155463],Population Apoptotic (%),[1],74%
same,Population Fragmented Nuclei (%),[1],27%
same,Population Healthy Nuclei (%),[1],44%
same,Population Hoechst High Intensity Objects (%),[1],12%
same,Population Membrane Permeable-Phenotype (%),[1],30%
same,Population Mitochondria Different-Phenotype (%),[1],9%
same,Population Mitotic Cells (%),[1],25%
same,Population Normal (%),[1],87%
same,Population Pyknosed Nuclei (%),[1],27%
same,Population Tubulin-Different-Phenotype (%),[1],46%
same,Total Cell Count,[1],111
same,Population Apoptotic (%),[2],66%
same,Population Fragmented Nuclei (%),[2],39%
same,Population Healthy Nuclei (%),[2],53%
same,Population Hoechst High Intensity Objects (%),[2],4%
same,Population Membrane Permeable-Phenotype (%),[2],13%
same,Population Mitochondria Different-Phenotype (%),[2],31%
same,Population Mitotic Cells (%),[2],33%
same,Population Normal (%),[2],95%
same,Population Pyknosed Nuclei (%),[2],7%
same,Population Tubulin-Different-Phenotype (%),[2],27%
same,Total Cell Count,[2],86
same,Population Apoptotic (%),[3],63%
same,Population Fragmented Nuclei (%),[3],24%
same,Population Healthy Nuclei (%),[3],41%
same,Population Hoechst High Intensity Objects (%),[3],11%
same,Population Membrane Permeable-Phenotype (%),[3],42%
same,Population Mitochondria Different-Phenotype (%),[3],4%
same,Population Mitotic Cells (%),[3],36%
same,Population Normal (%),[3],88%
same,Population Pyknosed Nuclei (%),[3],33%
same,Population Tubulin-Different-Phenotype (%),[3],74%
same,Total Cell Count,[3],173
same,Population Apoptotic (%),[4],86%
same,Population Fragmented Nuclei (%),[4],33%
same,Population Healthy Nuclei (%),[4],42%
same,Population Hoechst High Intensity Objects (%),[4],5%
same,Population Membrane Permeable-Phenotype (%),[4],24%
same,Population Mitochondria Different-Phenotype (%),[4],16%
same,Population Mitotic Cells (%),[4],13%
same,Population Normal (%),[4],94%
same,Population Pyknosed Nuclei (%),[4],23%
same,Population Tubulin-Different-Phenotype (%),[4],25%
same,Total Cell Count,[4],133
same,Population Apoptotic (%),[5],62%
same,Population Fragmented Nuclei (%),[5],30%
same,Population Healthy Nuclei (%),[5],33%
same,Population Hoechst High Intensity Objects (%),[5],11%
same,Population Membrane Permeable-Phenotype (%),[5],37%
same,Population Mitochondria Different-Phenotype (%),[5],7%
same,Population Mitotic Cells (%),[5],37%
same,Population Normal (%),[5],88%
same,Population Pyknosed Nuclei (%),[5],36%
same,Population Tubulin-Different-Phenotype (%),[5],50%
same,Total Cell Count,[5],134
same,Population Apoptotic (%),[6],50%
same,Population Fragmented Nuclei (%),[6],36%
same,Population Healthy Nuclei (%),[6],54%
same,Population Hoechst High Intensity Objects (%),[6],7%
same,Population Membrane Permeable-Phenotype (%),[6],13%
same,Population Mitochondria Different-Phenotype (%),[6],32%
same,Population Mitotic Cells (%),[6],50%
same,Population Normal (%),[6],92%
same,Population Pyknosed Nuclei (%),[6],9%
same,Population Tubulin-Different-Phenotype (%),[6],28%
same,Total Cell Count,[6],92
same,Population Apoptotic (%),[7],71%
same,Population Fragmented Nuclei (%),[7],27%
same,Population Healthy Nuclei (%),[7],50%
same,Population Hoechst High Intensity Objects (%),[7],9%
same,Population Membrane Permeable-Phenotype (%),[7],44%
same,Population Mitochondria Different-Phenotype (%),[7],2%
same,Population Mitotic Cells (%),[7],28%
same,Population Normal (%),[7],90%
same,Population Tubulin-Different-Phenotype (%),[7],76%
same,Total Cell Count,[7],170
same,Population Apoptotic (%),[8],81%
same,Population Fragmented Nuclei (%),[8],32%
same,Population Healthy Nuclei (%),[8],45%
same,Population Hoechst High Intensity Objects (%),[8],10%
same,Population Membrane Permeable-Phenotype (%),[8],20%
same,Population Mitochondria Different-Phenotype (%),[8],14%
same,Population Mitotic Cells (%),[8],18%
same,Population Normal (%),[8],89%
same,Population Pyknosed Nuclei (%),[8],22%
same,Population Tubulin-Different-Phenotype (%),[8],21%
same,Total Cell Count,[8],135
same,Population Apoptotic (%),[9],68%
same,Population Fragmented Nuclei (%),[9],31%
same,Population Healthy Nuclei (%),[9],34%
same,Population Hoechst High Intensity Objects (%),[9],18%
same,Population Membrane Permeable-Phenotype (%),[9],20%
same,Population Mitochondria Different-Phenotype (%),[9],3%
same,Population Mitotic Cells (%),[9],31%
same,Population Normal (%),[9],81%
same,Population Pyknosed Nuclei (%),[9],33%
same,Population Tubulin-Different-Phenotype (%),[9],56%
same,Total Cell Count,[9],106
same,Population Apoptotic (%),[10],80%
same,Population Fragmented Nuclei (%),[10],35%
same,Population Healthy Nuclei (%),[10],53%
same,Population Hoechst High Intensity Objects (%),[10],11%
same,Population Membrane Permeable-Phenotype (%),[10],28%
same,Population Mitochondria Different-Phenotype (%),[10],6%
same,Population Mitotic Cells (%),[10],20%
same,Population Normal (%),[10],88%
same,Population Pyknosed Nuclei (%),[10],10%
same,Population Tubulin-Different-Phenotype (%),[10],44%
same,Total Cell Count,[10],105
same,Population Apoptotic (%),[11],66%
same,Population Fragmented Nuclei (%),[11],38%
same,Population Healthy Nuclei (%),[11],39%
same,Population Hoechst High Intensity Objects (%),[11],10%
same,Population Membrane Permeable-Phenotype (%),[11],50%
same,Population Mitochondria Different-Phenotype (%),[11],10%
same,Population Mitotic Cells (%),[11],33%
same,Population Normal (%),[11],89%
same,Population Pyknosed Nuclei (%),[11],22%
same,Population Tubulin-Different-Phenotype (%),[11],81%
same,Total Cell Count,[11],135
same,Population Apoptotic (%),[12],95%
same,Population Fragmented Nuclei (%),[12],25%
same,Population Healthy Nuclei (%),[12],57%
same,Population Hoechst High Intensity Objects (%),[12],14%
same,Population Membrane Permeable-Phenotype (%),[12],35%
same,Population Mitochondria Different-Phenotype (%),[12],9%
same,Population Mitotic Cells (%),[12],4%
same,Population Normal (%),[12],85%
same,Population Pyknosed Nuclei (%),[12],17%
same,Population Tubulin-Different-Phenotype (%),[12],74%
same,Total Cell Count,[12],145
NC(=O)Nc1cc(-c2cccc(F)c2)sc1C(=O)N[C@H]1CCCNC1 [AZD-7762],Population Apoptotic (%),[1],69%
same,Population Fragmented Nuclei (%),[1],20%
same,Population Healthy Nuclei (%),[1],62%
same,Population Hoechst High Intensity Objects (%),[1],14%
same,Population Membrane Permeable-Phenotype (%),[1],8%
same,Population Mitochondria Different-Phenotype (%),[1],0%
same,Population Mitotic Cells (%),[1],30%
same,Population Normal (%),[1],85%
same,Population Pyknosed Nuclei (%),[1],17%
same,Population Tubulin-Different-Phenotype (%),[1],1%
same,Total Cell Count,[1],226
same,Population Apoptotic (%),[2],60%
same,Population Fragmented Nuclei (%),[2],42%
same,Population Healthy Nuclei (%),[2],49%
same,Population Hoechst High Intensity Objects (%),[2],29%
same,Population Membrane Permeable-Phenotype (%),[2],16%
same,Population Mitochondria Different-Phenotype (%),[2],3%
same,Population Mitotic Cells (%),[2],40%
same,Population Normal (%),[2],70%
same,Population Pyknosed Nuclei (%),[2],8%
same,Population Tubulin-Different-Phenotype (%),[2],13%
same,Total Cell Count,[2],87
same,Population Apoptotic (%),[3],73% and 68%
same,Population Fragmented Nuclei (%),[3],47% and 34%
same,Population Healthy Nuclei (%),[3],35% and 51%
same,Population Hoechst High Intensity Objects (%),[3],16% and 18%
same,Population Membrane Permeable-Phenotype (%),[3],6% and 7%
same,Population Mitochondria Different-Phenotype (%),[3],3%
same,Population Mitotic Cells (%),[3],26% and 31%
same,Population Normal (%),[3],83% and 81%
same,Population Pyknosed Nuclei (%),[3],17% and 14%
same,Total Cell Count,[3],106 and 295
same,Population Apoptotic (%),[4],46% and 44%
same,Population Fragmented Nuclei (%),[4],22% and 60%
same,Population Healthy Nuclei (%),[4],25% and 27%
same,Population Membrane Permeable-Phenotype (%),[4],21% and 20%
same,Population Mitotic Cells (%),[4],53% and 55%
same,Population Normal (%),[4],94% and 67%
same,Population Tubulin-Different-Phenotype (%),[4],21% and 35%
same,Total Cell Count,[4],79 and 110
same,Population Apoptotic (%),[5],61%
same,Population Fragmented Nuclei (%),[5],25%
same,Population Healthy Nuclei (%),[5],62%
same,Population Hoechst High Intensity Objects (%),[5],14%
same,Population Membrane Permeable-Phenotype (%),[5],11%
same,Population Mitochondria Different-Phenotype (%),[5],1%
same,Population Mitotic Cells (%),[5],38%
same,Population Normal (%),[5],85%
same,Population Pyknosed Nuclei (%),[5],12%
same,Population Tubulin-Different-Phenotype (%),[5],2%
same,Total Cell Count,[5],238
same,Population Apoptotic (%),[6],0%
same,Population Fragmented Nuclei (%),[6],40%
same,Population Healthy Nuclei (%),[6],60%
same,Population Hoechst High Intensity Objects (%),[6],26%
same,Population Membrane Permeable-Phenotype (%),[6],10%
same,Population Mitochondria Different-Phenotype (%),[6],0%
same,Population Mitotic Cells (%),[6],0%
same,Population Normal (%),[6],73%
same,Population Pyknosed Nuclei (%),[6],0%
same,Population Tubulin-Different-Phenotype (%),[6],10%
same,Total Cell Count,[6],68
same,Population Apoptotic (%),[7],37% and 82%
same,Population Fragmented Nuclei (%),[7],47% and 41%
same,Population Healthy Nuclei (%),[7],44% and 47%
same,Population Hoechst High Intensity Objects (%),[7],27% and 14%
same,Population Mitochondria Different-Phenotype (%),[7],4% and 0%
same,Population Normal (%),[7],72% and 85%
same,Population Pyknosed Nuclei (%),[7],8% and 10%
same,Total Cell Count,[7],129 and 316
same,Population Apoptotic (%),[8],57% and 92%
same,Population Healthy Nuclei (%),[8],32% and 16%
same,Population Hoechst High Intensity Objects (%),[8],29% and 20%
same,Population Membrane Permeable-Phenotype (%),[8],100%
same,Population Normal (%),[8],70% and 80%
same,Population Pyknosed Nuclei (%),[8],66%
same,Total Cell Count,[8],115 and 75
same,Population Apoptotic (%),[11],25%
same,Population Fragmented Nuclei (%),[11],59%
same,Population Healthy Nuclei (%),[11],36%
same,Population Hoechst High Intensity Objects (%),[11],31%
same,Population Membrane Permeable-Phenotype (%),[11],17%
same,Population Mitochondria Different-Phenotype (%),[11],4%
same,Population Mitotic Cells (%),[11],75%
same,Population Normal (%),[11],68%
same,Population Pyknosed Nuclei (%),[11],3%
same,Population Tubulin-Different-Phenotype (%),[11],24%
same,Total Cell Count,[11],162
same,Population Apoptotic (%),[12],100%
same,Population Healthy Nuclei (%),[12],37%
same,Population Hoechst High Intensity Objects (%),[12],13%
same,Population Mitochondria Different-Phenotype (%),[12],2%
same,Population Mitotic Cells (%),[12],0%
same,Population Normal (%),[12],86%
same,Population Pyknosed Nuclei (%),[12],2%
same,Population Tubulin-Different-Phenotype (%),[12],14%
same,Total Cell Count,[12],126
